The list is not random: actives were taken first. Their share in the collection is about 2.6%.
esBAF inh = inhibitors of esBAF chromatin remodeling in mouse ES cells; reporter increase, % at 12.5 µM; Bmi1-luciferase knock-in reporter, 24 h; 100% = twice the neutral-well signal; actives 2% (n = 350,000); in the data active = activation above about 40%; inconclusive = no clear call, values can overlap the other calls;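 also: 0% = median of the plate's neutral control wells and 100% = double that signal; a rise in the Bmi1 reporter signal indicates esBAF inhibition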
Xi reactivation = X-chromosome reactivation activator | actives 0.055% (n = 360,000) | XiGFP mouse fibroblasts, % GFP-positive cells imaging, 3 d; cells co-treated with 5-aza-dC sensitizer; scaled so ellipticine positive control = 100% | activation, % at 7.58 µM;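 active = mean normalized replicate activation at least 10% and every replicate at or above 10%; inconclusive = only one of the two criteria met; inactive = mean below 10% and not all replicates reach 10%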;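 also: 0% = median of on-plate neutral control wells and 100% = ellipticine 6 µM median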
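Material: SV40-immortalized XiGFP fibroblast cells, line 68-5-11 | Buffer or medium: DMEM containing 5-aza-dC | Dosing: One concentration, pinned | Times: 3 d treatment, 15 min room-temperature fixation | Controls: Ellipticine 6 µM positive control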
MITF act = increases MITF-driven TRPM1 promoter luciferase signal | activation, % at 12.5 µM | actives 0.75% (n = 300,000) | SK-MEL-5 TRPM1-promoter luciferase, 24 h; % of positive control, neutral wells = 0;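 active = mean activation of at least 80% with every replicate also reaching 80%; inconclusive = mean reaches 80% but some replicate falls short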;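 also: 0% = neutral control wells and 100% = parthenolide positive control wells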
Vif imaging = blocks HIV Vif function | actives 0.35% (n = 340,000) | inhibition, % at 7.49 µM | HEK293T cells, Vif self-association by quenched fluorescence, imaging, 24 h; in the data active = inhibition above about 50%, passing the limit was not always enough; inconclusive = no clear call, values can overlap the other calls; inactive = below about 31%
Wnt act = Wnt/beta-catenin pathway activation | actives 1.2% (n = 300,000) | activation, % at 9.35 µM | Wnt/beta-catenin reporter cell assay, activator, plate reader; in the data active = activation above about 30%, passing the limit was not always enough; inconclusive = no clear call, values can overlap the other calls;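 also: 0% = neutral control wells and 100% = positive control wells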
* marks the source's active call; other numbers are inactive results; ? = inconclusive; . = not tested or not shown.

SMILES | esBAF inh | Xi reactivation | MITF act | Vif imaging | Wnt act
COc1cccc(NC(=O)CN(C)C(=O)c2ccc3c(c2)CC(c2ccccc2)OC3=O)c1 (centres undefined) | 12.8 | -0.1 | -7.7 | 9.6 | 48.3*
Cc1cccc(-c2noc(CSc3ccccc3)n2)c1 | 45.7* | . | 86.7* | -0.8 | -0.6
c1ccc(SCc2nc(-c3ccccn3)no2)cc1 | 25.6 | . | 82.6* | -3.8 | .
Nc1c(C(=O)c2ccccc2)sc2nsc(SCCN3CCOCC3)c12 | . | 0.2 | . | 0.2 | 40.1*
COc1cccc(/C(C)=N/NC(=O)c2ccc(N(C)C)cc2)c1 | 53.0* | . | 72.8 | 24.1 | .
CN(C)Cc1c(O)ccc2c(=O)c(-c3ccc(Cl)cc3)coc12 | 63.8* | 0.1 | 22.0 | -2.4 | -1.8
COc1ccc(-c2oc(=O)c3cc(OC)c(OC)cc3c2-c2ccc3c(c2)OCO3)cc1 | 18.2 | 0.0 | 9.7 | 16.3 | 9.0
O=C(c1ccccn1)N1C[C@H]2[C@@H](c3ccccc31)[C@@H](CO)N2CC1CCCC1 | . | 0.4 | . | . | .
C[C@@H]1CN([C@H](C)CO)S(=O)(=O)c2ccc(C3=CCCCC3)cc2O[C@H]1CN(C)C(=O)C1CCCCC1 | -1.5 | -0.8 | . | . | .
CC(=O)Nc1ccc(/C(C)=N/NC(=O)c2ccc(CN3CCOCC3)cc2)cc1 | . | 0.0 | -7.9 | -0.3 | 0.8
CO[C@H]1CN(C)C(=O)c2ccc(NC(=O)NC(C)C)cc2OC[C@H](C)N(S(C)(=O)=O)C[C@@H]1C | . | -0.1 | . | . | .
OC(c1ccc(F)c(F)c1)c1nc(-c2ccccc2)cs1 (centres undefined) | -2.4 | 0.1 | . | 18.5 | 3.8
COCC(=O)NC[C@@H]1[C@H](c2ccccc2)[C@H](CO)N1C(C)=O | 2.4 | 0.2 | . | . | .
CCc1c(C(=O)Nc2ccc(OC)cc2)[nH]c(C)c1C(C)=O | 28.8 | . | . | -0.8 | 21.6
COc1cc(C=O)ccc1OCCOCCOc1cc(C)ccc1Cl | . | . | 0.5 | -5.3 | .
CCNC(=O)C[C@@H]1CC[C@H]2[C@H](COc3ccc(NC(=O)Nc4cccc(Cl)c4)cc3C(=O)N2C)O1 | -0.7 | 0.2 | . | . | .
COCCNc1nc2cc(-c3ccc(C)cc3)sc2c(=O)n1C | 54.8* | 0.3 | . | -5.6 | -1.4
COCCN1CCN(c2c(C)c(C)nc3cc(-c4cccc(OC)c4)nn23)CC1 | 51.7* | 0.3 | -3.7 | 1.5 | 28.8
CCOc1ccc(N/C=C/C(=O)c2ccc(OC)c(OC)c2)cc1 | 70.0* | 0.0 | . | 0.7 | 5.3
Cc1ccc(S(=O)(=O)Nc2ccc3c(c2)CC(=O)N([C@@H](C)CO)C[C@@H](C)[C@H](CN(C)C(=O)NC2CCCCC2)O3)cc1 | 2.3 | -0.8 | . | . | .
Oc1ccc(Br)cc1-c1cc(-c2ccccc2F)[nH]n1 | 22.8 | . | 15.7 | -7.3 | 14.7
S=C(NCCc1ccccc1)Nc1cnc2ccccc2c1 | 44.3* | 0.0 | 65.7 | -0.9 | 14.9
CC(=O)Nc1cccc(NC(=O)Nc2ccc(F)cc2F)c1 | . | 0.1 | -7.4 | -1.2 | -4.2
Cc1cccc2c(=O)c(C(=O)NCCc3ccccc3)c[nH]c12 | 52.3* | 0.0 | 39.2 | -3.1 | 5.4
COc1ccc(C(=O)NC2=NCCS2)cc1 | 18.4 | 0.1 | 63.3 | -12.5 | 35.5*
SMILES | esBAF inh | Xi reactivation | MITF act | Vif imaging | Wnt act
Cc1ccccc1S(=O)(=O)N(C)C[C@H]1OCc2cn(nn2)CCCC(=O)N([C@H](C)CO)C[C@H]1C | 2.6 | -0.3 | . | . | .
O=C(Nc1ccc(F)cc1)Oc1ccccc1N1CCOCC1 | . | 0.0 | . | 5.0 | 2.3
CCOc1ccccc1CNC(=O)c1cn(C)c(=O)c2c1c1ccccc1n2C | -6.8 | 0.6 | -4.6 | 14.0 | 46.6*
Clc1ccc(/C=N/Nc2ncnc3nc[nH]c23)cc1 | 11.2 | -0.1 | 187.1* | 0.4 | 0.1
CC1CC(C)CN(CCCNC(=O)c2ccc3nc(N4CCOCC4)sc3c2)C1 (centres undefined) | -0.8 | 0.3 | . | 8.7 | 0.0
c1ccc(C(Cc2nc(-c3ccccn3)no2)c2ccccc2)cc1 | 28.7 | . | 40.5 | -6.2 | .
Cc1ccccc1/C=N/NC(=O)c1sccc1C | . | 0.2 | 79.3 | -3.1 | 80.2*
CCOC(=O)c1sc2nc3c(cc2c1N)COC(C)(C)C3 | . | . | ? | 10.6 | 53.2*
CC(C)(C)c1ccc(/C=C(\c2nc3ccccc3[nH]2)S(=O)(=O)c2ccccc2)cc1 | -65.8 | . | -90.4 | -3.1 | .
COc1cccc(C(=O)Nc2cccc3cccnc23)c1OC | 43.0* | . | 25.3 | -5.7 | .
CO[C@H]1CN(C)C(=O)c2cc(NS(C)(=O)=O)ccc2OC[C@@H](C)NC[C@H]1C | . | 0.5 | . | . | .
O=C(CSc1nnc2ccccn12)N1CCc2ccccc21 | 52.8* | -0.1 | 47.1 | -4.8 | 34.4*
COc1ccc(S(=O)(=O)NCc2ccc3c(c2)OCO3)cc1OC | -3.8 | 0.2 | -12.4 | 113.7* | 1.9
CC(C)CC#Cc1cnc2c(c1)C(=O)N([C@H](C)CO)C[C@H](C)[C@@H](CN(C)S(C)(=O)=O)O2 | -1.5 | -1.0 | . | . | .
CCOC(=O)C1(Cc2cccc(F)c2)CCN(Cc2cnn(CC)c2)CC1 | . | 0.0 | -5.9 | -7.1 | -1.7
COc1ccc2c3c([nH]c2c1)[C@H](CO)N(C(=O)CN(C)C)CC31CCN(CC2CCCC2)CC1 | . | 0.3 | . | . | .
COc1cccc(CCNC(=O)c2cc(COc3cccc(OC)c3)on2)c1 | . | 0.1 | . | -5.2 | 16.5
Cc1ccccc1-c1cnc2c(c1)C(=O)N([C@@H](C)CO)C[C@H](C)[C@@H](CN(C)CC1CCCCC1)O2 | 0.3 | -0.8 | . | . | .
O=C(O)Cc1sc(Nc2ccccc2)nc1-c1cccs1 | . | . | 20.2 | ? | 34.8*
Clc1ccc(-c2csc(N3CCOCC3)n2)cc1 | . | 0.0 | 75.6 | 0.0 | 13.7
CC1(c2ccccn2)Nc2ccccc2-c2nc3ccccc3n21 (centres undefined) | 36.5 | . | 65.7 | 1.0 | 21.3
COc1ccc(NC(=O)c2ccc(OCC3CCCO3)cc2)cc1OC (centres undefined) | 51.1* | -0.5 | 38.3 | 18.1 | 10.6
CCOc1ccc2nc(N3CCC(C(=O)Nc4nnc(CC)s4)CC3)sc2c1 | 48.0* | 0.4 | 34.2 | 0.8 | 1.7
O=C(N/C=C/c1ccccc1)c1ccccc1 | . | 0.1 | 109.1* | . | 41.0*
O=C(C[C@@H]1CC[C@H]2[C@@H](COC[C@@H](O)CN2Cc2cccc(Cl)c2)O1)N1CCCCC1 | 24.1 | 0.0 | . | . | .
Cc1ccc(C(=O)c2ccccc2C(=O)OCC(=O)NCCc2ccc(Cl)cc2Cl)cc1 | . | 0.1 | 0.9 | 0.0 | .
O=C(Nc1cc2c(cc1Cl)OCCCO2)c1ccco1 | . | . | 66.9 | 3.1 | .
CCOC(=O)c1nn(-c2ccc3c(c2)OCO3)cc1O | . | . | 90.0* | -1.5 | .

Source: PubChem BioAssay
